Data reported in ChEMBL document CHEMBL4219084, “Design, synthesis and biological assessment of N-adamantyl, substituted adamantyl and noradamantyl phthalimidines for nitrite, TNF-α and angiogenesis inhibitory activities” (Bioorg Med Chem, 2018).

Columns and labels:
[1] = test system: RAW264.7; assay: Antiinflammatory activity in mouse RAW264.7 cells assessed as reduction in LPS-induced nitrite production by measuring nitrite levels at 30 uM pretreated for 1 hr followed by LPS-challenge measured after 20 to 24 hrs by Griess assay relative to control; assay type: functional; design: scale not given: the % may be the effect or the level left
How it was run: (§1)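 RAW 264.7 cells in DMEM with 10% FBS and penicillin/streptomycin, 37 °C, 5% CO2, seeded at 200×10^3 per well in 24-well plates. Media replaced at 24 h. Compound in DMSO (0.5% final) added 2 h later, then LPS 60 ng/ml 1 h after that. Media collected 20–24 h after LPS. 3–4 wells per concentration, expressed as % of DMSO vehicle control (mean ± SE).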

[2] = organism: Danio rerio; assay: Antiangiogenic activity in 24 hrs post fertilized zebra fish embryo harboring fli1:EGFP assessed as intersegmental vessel length at 5 ug/ml after 24 hrs by fluorescence microscopic analysis; assay type: functional
How it was run: (§2)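 fli1:EGFP transgenic zebrafish embryos, identified by fluorescence, manually dechorionated at 24 h post fertilization and placed in plates with compound diluted in tank water, vehicle controls alongside. After 24 h exposure, embryos anaesthetized with 0.1% tricaine and intersegmental vessels scored for length (µm) and number. Values given as mean ± S.E.M.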

[3] = organism: Danio rerio; assay: Toxicity in 24 hrs post fertilized zebra fish embryo harboring fli1:EGFP at >5 ug/ml; assay type: organism-based; conditions: zebrafish, in vivo
[4] = organism: Danio rerio; assay: Antiangiogenic activity in 24 hrs post fertilized zebra fish embryo harboring fli1:EGFP assessed as number of intersegmental vessel at 5 ug/ml after 24 hrs by fluorescence microscopic analysis; assay type: functional; how it was run: as §2
[5] = Cytotoxicity against LPS-induced mouse RAW264.7 cells assessed as cell viability at 30 uM pretreated for 1 hr followed by LPS-challenge measured after 20 to 24 hrs by CellTiter 96 aqueous non-radioactive cell proliferation assay; assay type: cell-based; conditions: LPS-induced RAW264.7 cells, read-out: Activity; how it was run: as §1
[6] = test system: RAW264.7; assay: Antiinflammatory activity in mouse RAW264.7 cells assessed as reduction in LPS-induced TNFalpha production by measuring TNFalpha levels at 30 uM pretreated for 1 hr followed by LPS-challenge measured after 20 to 24 hrs by ELISA relative to control; assay type: functional; design: scale not given: the % may be the effect or the level left; how it was run: as §1
[7] = organism: Danio rerio; assay: Antiangiogenic activity in 24 hrs post fertilized zebra fish embryo harboring fli1:EGFP assessed as number of intersegmental vessel at 10 ug/ml after 24 hrs by fluorescence microscopic analysis; assay type: functional; how it was run: as §2
[8] = organism: Danio rerio; assay: Antiangiogenic activity in 24 hrs post fertilized zebra fish embryo harboring fli1:EGFP assessed as intersegmental vessel length at 10 ug/ml after 24 hrs by fluorescence microscopic analysis; assay type: functional; how it was run: as §2
[9] = organism: Danio rerio; assay: Toxicity in 24 hrs post fertilized zebra fish embryo harboring fli1:EGFP at >50 ug/ml; assay type: organism-based; conditions: zebrafish, in vivo
[10] = organism: Danio rerio; assay: Antiangiogenic activity in 24 hrs post fertilized zebra fish embryo harboring fli1:EGFP assessed as intersegmental vessel length after 24 hrs by fluorescence microscopic analysis; assay type: functional, organism-based; how it was run: as §2
[11] = Solubility of the compound in DMEM media at 30 uM; assay type: physicochemical

## O=C1c2cccc([N+](=O)[O-])c2CN1C1C2CC3CC(C2)CC1C3 (stereo not drawn)
[1]
  Activity: 9.2%
[2]
  Activity: 48.2 um
[3]
  Activity: Toxic
[4]
  Activity: 14.6
[5]
  viability at 30 µM: 82%
[6]
  Activity: 65%

## O=C1c2cccc([N+](=O)[O-])c2CN1C12CC3CC(CC(O)(C3)C1)C2
[1]
  Activity: 94%
[5]
  viability at 30 µM: 107%
[6]
  Activity: 91%

## O=C1c2ccccc2CN1C1C2CC3CC(C2)CC1C3 (stereo not drawn)
[1]
  Activity: 62%
[5]
  viability at 30 µM: 75%
[6]
  Activity: 58%

## CC(N1Cc2c(cccc2[N+](=O)[O-])C1=S)C12CC3CC(CC(C3)C1)C2 (stereo not drawn)
[1]
  Activity: 11.5%
[7]
  Activity: 22
[5]
  viability at 30 µM: 83%
[8]
  Activity: 86.4 um
[6]
  Activity: 96%

## CC(N1Cc2c(cccc2[N+](=O)[O-])C1=O)C12CC3CC(CC(C3)C1)C2 (stereo not drawn)
[1]
  Activity: 35%
[5]
  viability at 30 µM: 81%
[6]
  Activity: 72%

## Nc1cccc2c1CN(C1C3CC4CC(C3)CC1C4)C2=O (stereo not drawn)
[9]
  Activity: Toxic
[1]
  Activity: 72%
[10]
  Activity: Dose-dependent effect
[7]
  Activity: 14
[5]
  viability at 30 µM: 99%
[8]
  Activity: 42.1 um
[6]
  Activity: 101%

## O=C1c2cccc([N+](=O)[O-])c2CN1C12CC3CC(CC1C3)C2
[9]
  Activity: Toxic
[1]
  Activity: 49%
[10]
  Activity: Dose-dependent effect
[7]
  Activity: 8.6
[5]
  viability at 30 µM: 92%
[8]
  Activity: 42.8 um
[6]
  Activity: 90%

## O=C1c2ccccc2CN1C12CC3CC(CC1C3)C2
[5]
  viability at 30 µM: 74%
[6]
  Activity: 52%

## O=C1c2cccc([N+](=O)[O-])c2CN1CC12CC3CC(CC(C3)C1)C2
[1]
  Activity: 55%
[5]
  viability at 30 µM: 92%
[6]
  Activity: 77%

## CC(N1Cc2ccccc2C1=S)C12CC3CC(CC(C3)C1)C2 (stereo not drawn)
[1]
  Activity: 52%
[11]
  solubility: Insoluble
[5]
  viability at 30 µM: 84%
[6]
  Activity: 90%

## O=C1c2ccccc2CN1C12CC3CC(CC(O)(C3)C1)C2
[1]
  Activity: 101%
[7]
  Activity: 19.5
[5]
  viability at 30 µM: 98%
[8]
  Activity: 105.1 um
[6]
  Activity: 80%

## O=C1c2cccc([N+](=O)[O-])c2CN1C12CC3CC(CC(C3)C1)C2
[1]
  Activity: 40%
[11]
  solubility: Insoluble
[5]
  viability at 30 µM: 114%
[6]
  Activity: 86%

## S=C1c2ccccc2CN1C12CC3CC(CC1C3)C2
[11]
  solubility: Insoluble
[5]
  viability at 30 µM: 94%
[6]
  Activity: 85%

## O=C1c2ccccc2CN1CC12CC3CC(CC(C3)C1)C2
[1]
  Activity: 50%
[7]
  Activity: 18.2
[5]
  viability at 30 µM: 81%
[8]
  Activity: 83.1 um
[6]
  Activity: 59%

## CC(N1Cc2ccccc2C1=O)C12CC3CC(CC(C3)C1)C2 (stereo not drawn)
[1]
  Activity: 52%
[5]
  viability at 30 µM: 82%
[6]
  Activity: 55%
